Compounds with a hit are over-represented: about 6.4% of the library has one in this group of screens.
Ecoli tolC: E. coli tolC mutant growth inhibition. AID 573. actives 2.2% (n = 65,000). E. coli BW25113 tolC mutant growth, OD615. growth inhibition, % at 10 µM (by protocol);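 active means growth inhibition at or above a cutoff equal to the mean over every tested compound plus 3 SD, cut at about 60% in these data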;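 further: growth measured after 20 h incubation at 37 °C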
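signal = optical density read at 615 nm | test system = E. coli ΔtolC::kan strain BW25113 | timing = 20 h compound exposure of bacteria at 37 °C | buffer or medium = LB medium plus 50 µg/mL kanamycin | compound dosing = 10 µM final, single dose | evaluation = % inhibition of E. coli growth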
HUVEC prolif 384: inhibitors of human endothelial cell proliferation; AID 648; viability, % at 10 µM (by protocol); HUVEC proliferation, CellTiter-Glo luminescence, 72 h; stronger effect = lower value; actives 1.1% (n = 86,000);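 active means viability at or below 30%; inactive means viability above 30%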;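 further: 100% = median luminescence of DMSO-only cell control wells on each plate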
Lung fibro prol: blocks proliferation of human lung fibroblasts | LL 47 human lung fibroblast viability, ATP luminescence; stronger effect = lower value | viability, % at 10 µM | actives 1.1% (n = 85,000) | AID 719;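 active means viability at or below 50% in the single dose screen; inactive means viability above 50%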;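 further: compound exposure lasted 72 h before the ATP readout; 100% = median luminescence of untreated cell-only wells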
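Material: human lung fibroblast line LL 47, low passage; Evaluation: viability percentage against median untreated-cell control; Buffer or medium: 15% FBS in IMEM; Incubation: 72 h compound exposure at 37 °C after overnight plating; Dosing: 0.1% DMSO in all compound wells; Measured by: CellTiter-Glo luminescence.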
E coli WT exp: growth inhibitors of E. coli BW25113 wild type; growth inhibition, % at 100 µM; OD600 absorbance; actives 0.15% (n = 98,000);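 active means growth inhibition above about 50% at one test dose, limit read from the data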;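 further: growth measured after 20 h incubation at 37 °C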
H69AR growth 86K: blocks growth of human H69AR lung tumor cells. AID 598. viability, % at 10 µM. H69AR lung tumor viability, ATP luminescence, 72 h; stronger effect = lower value. actives 6% (n = 85,000);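 active means viability at or below 40%; inactive means viability above 40%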;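 further: multidrug resistant small cell line overexpressing MRP-1 efflux transporter; 100% = mean luminescence of untreated control wells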
Jurkat tox 60K: cytotoxic compounds reducing Jurkat cell viability | Jurkat E6.1 viability, ATP luminescence, 48 h | inhibition, % at 4 µM | actives 1.2% (n = 56,000);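 active means inhibition above the mean inhibition of all tested compounds plus 3 SD, cut at about 28% in these data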
Active calls of the source: *.

For CCn1c2ccccc2c2nc3cc(S(=O)(=O)N4CCOCC4)ccc3nc21 the results were Ecoli tolC 8.3, HUVEC prolif 384 90.2, Lung fibro prol 84.3, E coli WT exp -2.0, H69AR growth 86K 6.1* and Jurkat tox 60K 3.0.
`CC(=O)c1ccc(OCC(O)CN2CCN(Cc3ccc4c(c3)OCO4)CC2)cc1` (centres undefined) gave Ecoli tolC -6.1, HUVEC prolif 384 92.7, Lung fibro prol 116.1, E coli WT exp 4.0, H69AR growth 86K 61.5 and Jurkat tox 60K -3.5.
`COc1ccc(OC)c(CCNC(=O)Cn2sc3nc(C)cc(C)c3c2=O)c1` gave Ecoli tolC -8.7, HUVEC prolif 384 76.7, Lung fibro prol 31.4*, E coli WT exp 5.0, H69AR growth 86K 0.0* and Jurkat tox 60K -1.8.
`COc1ccc(-n2c(N3CCN(C)CC3)nc3sc4c(c3c2=O)CCCCC4)cc1` gave Ecoli tolC 0.2, HUVEC prolif 384 21.7*, Lung fibro prol 62.5, E coli WT exp -1.0, H69AR growth 86K 22.4* and Jurkat tox 60K 6.0.
`CS(=O)(=O)c1ccc2nc(NC(=O)c3ccco3)sc2c1` gave Ecoli tolC 6.5, E coli WT exp 0.0 and Jurkat tox 60K 2.5.
Screening Cc1ccccc1Nc1nc(Nc2ccccc2C)nc(SC2=NCCS2)n1 returned HUVEC prolif 384 77.5, Lung fibro prol 102.4, E coli WT exp -10.0 and H69AR growth 86K 97.8.
COC(=O)c1c(C)n(-c2ccc(C)cc2)c2ccc(O)cc12 was read as HUVEC prolif 384 26.9*, Lung fibro prol 88.0, E coli WT exp 0.0 and H69AR growth 86K 23.0*.
Screening CCOC(=O)N1CCC(Nc2nc3ccccc3n3nnnc23)CC1 returned Ecoli tolC 1.1, HUVEC prolif 384 67.0, Lung fibro prol 91.4, E coli WT exp -2.0, H69AR growth 86K 65.4 and Jurkat tox 60K -7.8.
`Cc1c(NC(=O)c2cc3nc(-c4ccccc4)cc(C)n3n2)c(=O)n(-c2ccccc2)n1C` gave Ecoli tolC 2.5, HUVEC prolif 384 92.9, Lung fibro prol 94.5, E coli WT exp 5.0, H69AR growth 86K 85.7 and Jurkat tox 60K 4.5.
For CSc1ncc(Cl)c(C(=O)C(C#N)c2nc3c(C)cc(C)cc3c(=O)[nH]2)n1 (centres undefined) the results were Ecoli tolC 95.9*, HUVEC prolif 384 52.5, Lung fibro prol 94.6, E coli WT exp -11.0, H69AR growth 86K 85.6 and Jurkat tox 60K 4.9.
`CC(C)C(=O)Nc1cccc(-c2nc3ccccc3c(=O)o2)c1` gave HUVEC prolif 384 103.5, Lung fibro prol 102.0 and H69AR growth 86K 75.1.
`CCOC(=O)C1=C(O)/C(=C/N(C)C)N=C1C` gave Ecoli tolC -3.9, HUVEC prolif 384 96.2, Lung fibro prol 103.2, E coli WT exp -7.0, H69AR growth 86K 103.5 and Jurkat tox 60K 10.8.
Screening CC(C)(C)CC(=O)Nc1nnc(C(F)(F)F)s1 returned HUVEC prolif 384 94.7, Lung fibro prol 102.8 and H69AR growth 86K 95.2.
For COCCNC(=O)CSc1nc2ccc(N3CCOCC3)cc2c(=O)n1Cc1ccc(OC)cc1 the results were E coli WT exp 1.0.
For CCSC1(SCC)N=C(N)C2(C#N)C(c3ccc(F)cc3)C12C#N (centres undefined) the results were HUVEC prolif 384 9.6*, Lung fibro prol 3.8*, E coli WT exp 3.0 and H69AR growth 86K 0.8*.
`COC1(OC)C(/C=C/c2ccc(C)cc2)C(C#N)(C#N)C1(OC)OC` (centres undefined) gave HUVEC prolif 384 87.4, Lung fibro prol 54.5 and H69AR growth 86K 12.2*.
For CCOC(=O)C1=C(N)Oc2cc(C)[nH]c(=O)c2C1c1ccncc1 (centres undefined) the results were Ecoli tolC -9.8, HUVEC prolif 384 85.1, Lung fibro prol 97.3, E coli WT exp 0.0, H69AR growth 86K 87.0 and Jurkat tox 60K 5.2.
COc1ccc(-n2nc(C(=O)c3cccs3)cc(-c3nc4ccccc4[nH]3)c2=N)cc1 was read as HUVEC prolif 384 28.8*, Lung fibro prol 78.2 and H69AR growth 86K 1.4*.
O=S(=O)(c1ccc(Br)cc1)N1CCN(c2ccc3nnc(-c4ccccc4)n3n2)CC1 was read as HUVEC prolif 384 82.1, Lung fibro prol 100.7, E coli WT exp -12.0 and H69AR growth 86K 30.2*.

Source: PubChem BioAssay
